Data reported in ChEMBL document CHEMBL1155452, “Oncocin (VDKPPYLPRPRPPRRIYNR-NH2): a novel antibacterial peptide optimized against gram-negative human pathogens” (J Med Chem, 2010).

Tests used:
[1] = tested on: Escherichia coli; assay: Antimicrobial activity against Escherichia coli 205024 after 20 hrs by broth microdilution method; assay type: functional; conditions: Escherichia coli, 205024, 20 h
How it was run: (§1)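 Pathogens grown overnight on Columbia agar. Colonies suspended in 0.9% saline to OD 0.1, diluted 1:300 in 1% TSB, final (1-2) × 10^5 cfu/well. Peptides 2-fold serially diluted in 1% TSB from 128 to typically 0.5 μg/mL. Incubation at 37 °C; A595 read after 20 ± 2 h. MIC is the lowest concentration with absorbance not above medium only. Triplicate.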

[2] = tested on: Pseudomonas aeruginosa; assay: Antimicrobial activity against Pseudomonas aeruginosa 61118003 after 20 hrs by broth microdilution method; assay type: functional; conditions: Pseudomonas aeruginosa, 61118003, 20 h
How it was run: (§2)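 Pathogenic strains grown overnight on Columbia agar, colonies suspended in 0.9% saline to OD 0.1, diluted 1:300 in 1% TSB; final (1-2) × 10^5 cfu/well. Peptides 2-fold serially diluted in 1% TSB from 128 μg/mL, typically to 0.5 μg/mL. Incubated 37 °C, absorbance at 595 nm after 20 ± 2 h, in triplicate; MIC = lowest concentration with absorbance not exceeding medium only.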

[3] = Toxicity in human erythrocytes assessed as hemolytic activity at 600 ug/ml after 1 hr; assay type: cell-based; conditions: erythrocyte
How it was run: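 Peptides 2-fold serially diluted from 600 to 5 μg/mL in PBS (pH 7.4), mixed 1:1 with 2% washed human erythrocytes in PBS, 37 °C for 1 h. After centrifugation at 1000g, supernatant A405 read. Triton X-100 0.1% as positive control, PBS as negative control.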

[4] = tested on: Pseudomonas aeruginosa; assay: Antimicrobial activity against Pseudomonas aeruginosa Walter after 20 hrs by broth microdilution method; assay type: functional; how it was run: as §2
[5] = tested on: Escherichia coli; assay: Antimicrobial activity against Escherichia coli 70419002 after 20 hrs by broth microdilution method; assay type: functional; conditions: Escherichia coli, 70419002, 20 h; how it was run: as §1
[6] = tested on: Enterobacter cloacae; assay: Antimicrobial activity against Enterobacter cloacae Ha89 after 20 hrs by broth microdilution method; assay type: functional; conditions: Ha89, 20 h; how it was run: as §1
[7] = tested on: Acinetobacter baumannii; assay: Antimicrobial activity against Acinetobacter baumannii M17 after 20 hrs by broth microdilution method; assay type: functional; conditions: M17, 20 h; how it was run: as §1
[8] = tested on: Klebsiella pneumoniae; assay: Antimicrobial activity against Klebsiella pneumoniae DSM 681 after 20 hrs by broth microdilution method; assay type: functional; conditions: DSM 681, 20 h; how it was run: as §1
[9] = Stability in 25% mouse serum assessed as compound remaining at 75 ug/ml after 2 hrs by MALDI-TOF-MS analysis; assay type: ADME, cell-free; conditions: read-out: Stability
How it was run: (§3)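 Peptide at 75 μg/mL final in pooled mouse serum (undiluted or 25% v:v aqueous), 37 °C. Triplicate aliquots taken at 0, 30, 60, 120 and 240 min and precipitated with 3% TCA on ice for 10 min. Supernatant neutralized with NaOH and analysed by RP-HPLC on C18 with TFA-containing gradient. Amounts expressed relative to 0 min; metabolites identified by MALDI-TOF-MS.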

[10] = tested on: Stenotrophomonas; assay: Antimicrobial activity against Stenotrophomonas ICB 308054 after 20 hrs by broth microdilution method; assay type: functional; conditions: ICB 308054, 20 h; how it was run: as §1
[11] = Stability in 100% mouse serum assessed as half life at 75 ug/ml by MALDI-TOF-MS analysis; assay type: ADME, cell-free; how it was run: as §3
[12] = tested on: Escherichia coli; assay: Antimicrobial activity against Escherichia coli 455/7 after 20 hrs by broth microdilution method; assay type: functional; conditions: 455/7, 20 h; how it was run: as §1
[13] = tested on: Serum; assay: Stability in 25% mouse serum assessed as peptide-12 level at 75 ug/ml after 30 mins by MALDI-TOF-MS analysis; assay type: ADME, cell-free; conditions: 0.5 h; how it was run: as §3
[14] = tested on: Serum; assay: Stability in 25% mouse serum assessed as peptide-13 level at 75 ug/ml after 30 mins by MALDI-TOF-MS analysis; assay type: ADME, cell-free; conditions: 0.5 h; how it was run: as §3
[15] = tested on: Acinetobacter baumannii; assay: Antimicrobial activity against Acinetobacter baumannii ICB 9250 after 20 hrs by broth microdilution method; assay type: functional; conditions: ICB 9250, 20 h; how it was run: as §1
[16] = tested on: Enterobacter cloacae; assay: Antimicrobial activity against Enterobacter cloacae Ha185 after 20 hrs by broth microdilution method; assay type: functional; conditions: Ha185, 20 h; how it was run: as §2
[17] = tested on: Escherichia coli; assay: Antimicrobial activity against Escherichia coli 70329001 after 20 hrs by broth microdilution method; assay type: functional; conditions: Escherichia coli, 70329001, 20 h; how it was run: as §1
[18] = tested on: Serum; assay: Stability in 25% mouse serum assessed as peptide-12 level at 75 ug/ml after 2 hrs by MALDI-TOF-MS analysis; assay type: ADME, cell-free; how it was run: as §3
[19] = tested on: Stenotrophomonas; assay: Antimicrobial activity against Stenotrophomonas ICB 7789 after 20 hrs by broth microdilution method; assay type: functional; conditions: ICB 7789, 20 h; how it was run: as §1

H-VDKPPYLPRPRPPRRIYNR-NH2 [ONCOCIN]
MIC [1]: 4 µg/mL
MIC [2]: 2 µg/mL
Activity [3]: Non-toxic
MIC [4]: 8 µg/mL
MIC [5]: 8 µg/mL
MIC [6]: 0.25 µg/mL
MIC [7]: 1 µg/mL
MIC [8]: 0.25 µg/mL
remaining at 2 h, 75 ug/ml [9]: 60%
MIC [10]: 32 µg/mL
half-life at 75 ug/ml [11]: 20 min
MIC [12]: 0.5 µg/mL
Activity [13]: 10%
Activity [14]: 10%
MIC [15]: 0.5 µg/mL
MIC [16]: 0.5 µg/mL
MIC [17]: 1 µg/mL
Activity [18]: 20%
MIC [19]: 32 µg/mL
